OX1R antag-1 – blocks the human orexin 1 receptor; O43613; CHO/OX1R cells, Fluo-8 calcium fluorescence, orexin A; 330,000 compounds, 0.43% hits; inhibition, % at 5 µM;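 active means inhibition above its plate's threshold, mean inhibition of all tested compounds on the plate plus 3 SD, cut at about 37% in these data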
Target sequence (O43613 whole entry, looked up): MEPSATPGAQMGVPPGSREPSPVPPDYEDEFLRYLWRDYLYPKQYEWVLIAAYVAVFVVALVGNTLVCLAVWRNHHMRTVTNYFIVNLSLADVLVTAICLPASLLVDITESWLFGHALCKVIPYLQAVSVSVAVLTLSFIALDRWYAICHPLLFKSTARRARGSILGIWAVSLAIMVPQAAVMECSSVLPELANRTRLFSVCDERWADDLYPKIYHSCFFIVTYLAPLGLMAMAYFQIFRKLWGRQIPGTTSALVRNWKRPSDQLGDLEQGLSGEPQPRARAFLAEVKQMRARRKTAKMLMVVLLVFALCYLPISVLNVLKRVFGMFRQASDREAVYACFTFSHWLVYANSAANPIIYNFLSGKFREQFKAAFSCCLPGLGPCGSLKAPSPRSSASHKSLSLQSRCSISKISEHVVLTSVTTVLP
OXTR potentiator – human OXTR potentiation. P30559. CHO-OTR cells, Fluo-8 calcium fluorescence, potentiator mode; 0% = oxytocin EC15, 100% = EC100. activation, % at 3 µM. 320,000 compounds, 0.061% hits. AID 2445;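 active means activation above that plate's cutoff, the mean activation of tested compounds plus 3 SD, cut at about 6.6% in these data, passing the limit was not always enough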
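System: human OTR in CHO cells / Also added: sub-maximal oxytocin, roughly EC15 / Control set: EC15 oxytocin low, 75 nM oxytocin high / Schedule: 6 min compound pre-incubation at room temperature, 100 s kinetic read / Compound: single-point 3.0 µM / Replication: singlicate / Technique: Fluo-8 calcium dye fluorescence / Read-out basis: % activation of max/min ratio relative to oxytocin controls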
OX1R antag-2 – OX1R (human) antagonism. OX1R-expressing cells, FRET antagonist read-out. AID 485270. O43613. 330,000 compounds, 1.8% hits. inhibition, % at 6.6 µM; in the data active means inhibition mostly above about 38%, no sharp cut-off; inactive means mostly below about 40%
OXTR ag – activates the human oxytocin receptor; AID 2435; 320,000 compounds, 0.32% hits; P30559; activation, % at 3 µM; CHO-OTR cells, Fluo-8 calcium fluorescence; normalized: DMSO 0%, oxytocin 100%;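 active means activation above the mean of all tested compounds plus 3 SD, cutoff set per screening run, cut at about 20% in these data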;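 further: peak over basal fluorescence ratio from a 100 s FLIPR kinetic read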
V1R ag counter – V1a receptor agonism, counter-screen for OXTR agonists; P37288; CHO-V1R cells, Fluo-8 calcium fluorescence, agonist mode; 0% DMSO, 100% 3 nM vasopressin; activation, % at 3 µM; 320,000 compounds, 0.25% hits; AID 2797;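 active means activation above the mean activation of all tested compounds plus 3 SD, per screening run, cut at about 20% in these data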;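 further: signal is peak over basal fluorescence ratio across a 100 second FLIPR read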
CHO parental Ca – counter-screen: ATP calcium response change in parental CHO cells; 330,000 compounds, 0.63% hits; parental CHO-K1, ATP-induced calcium, Fluo-8 fluorescence; inhibition, % at 5.6 µM;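 active means inhibition above that plate's mean sample inhibition plus 3 SD, cut at about 26% in these data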
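Material: Parental CHO cells | Reagent: ATP | Compound dosing: Single nominal dose of 5.6 µM per compound | Detection: Intracellular calcium via Fluo-8 no-wash fluorescent dye | Read-out: % inhibition of ATP-induced calcium mobilization | Benchmarks: Low control ATP plus DMSO, high control DMSO only | Replicates: Singlicate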
Each line names hits and unclear results; the compound was inactive in the other large screens. Shown are actives, neighbours in structure and some others; about 2.7% of the full set was active somewhere.

COc1ccc(-c2csc(NC(=O)C3=NN(c4ccccc4)C(=O)CC3)n2)cc1	none
O=C(NC1CCCCC1)C1CCCN1S(=O)(=O)c1cccc2nsnc12 (stereo unspecified)	OX1R antag-2 60.5
COc1cccc(/C=N/NC(=O)c2cc3c(OC)ccc(OC)c3[nH]2)c1O	OX1R antag-2 48
O=C(COc1ccc(F)cc1Br)NCCCN1CCCC1=O	none
Cn1nnnc1SCC(=O)Nc1cc(S(=O)(=O)N2CCCCC2)ccc1Cl	none
CCN1CCN(C2=C(NS(=O)(=O)c3ccccc3)C(=O)c3ccccc3C2=O)CC1	OX1R antag-2 74
O=C1/C(=C/c2ccc(N3CCOCC3)o2)SC(=Nc2ccccc2)N1CCc1c[nH]c2ccccc12	OX1R antag-1 75, CHO parental Ca 92
CCOc1ccc(N2C(=O)CC(NCCNc3ccc(C(=O)c4cccs4)cc3)C2=O)cc1 (stereo unspecified)	none
Cc1cc(C)c2cc(C#N)c(N3CCCN(S(=O)(=O)c4ccccc4)CC3)nc2c1	none
CCCCCCCCCC[N+](C)(C)CC/C=C1/c2ccccc2Sc2ccc(Cl)cc21	OXTR ag 31, V1R ag counter 37
CN(C(=O)CSc1cc(Cl)ccc1Cl)C1CCS(=O)(=O)C1 (stereo unspecified)	none
O=C(Cn1ncc(Cl)c(Cl)c1=O)N1CCN(S(=O)(=O)c2ccc3ccccc3c2)CC1	CHO parental Ca 30.8
CC1Cc2ccccc2N1C(=O)CCNS(=O)(=O)c1cccc2nsnc12 (stereo unspecified)	OX1R antag-2 60
O=C(COC(=O)c1cc([N+](=O)[O-])ccc1N1CCOCC1)Nc1cccc(F)c1	OX1R antag-2 71
CC(C)(C)c1ccc(NC(=O)Nc2ccc(F)cc2)cc1	OX1R antag-1 64, CHO parental Ca 62
COCCn1c(SCC(=O)N2CCCc3ccccc32)nc2c(c1=O)SC(C)C2 (stereo unspecified)	none
COC(=O)c1nccnc1C(=O)Nc1ccccc1N1CCOCC1	none
O=C(NNC(=O)C1CCCC1)c1cc([N+](=O)[O-])cc([N+](=O)[O-])c1	OX1R antag-2 38
O=S(=O)(c1ccc(Br)c2nsnc12)N1CCOCC1	OX1R antag-2 39.9
Cc1cccc(N2CCN(C(=O)C3CCN(c4ncnc5c4nc4n5CCCCC4)CC3)CC2)c1C	none
COc1ccc(NC(=O)Nc2ccc3c(c2)N(C)C(=O)CS3)cc1Cl	CHO parental Ca 31.4
COc1ccccc1-c1nnc(-c2ccc(N3CCOCC3)cc2)o1	OX1R antag-2 75
O=S(=O)(Nc1cccc(-c2cn3c(n2)SCC3)c1)c1cccs1	OX1R antag-2 56
O=C1c2cccc3c([N+](=O)[O-])ccc(c23)C(=O)N1c1ccccn1	OX1R antag-2 67.9
CCCCCCCCCC(=O)NNC(=O)c1c(O)c2ccccc2n(CC)c1=O	none
C=CCN(CC=C)S(=O)(=O)c1ccc(NC(=O)COc2ccccc2OC)cc1	CHO parental Ca 37.7
Cn1c(CO)cnc1SCc1ccc([N+](=O)[O-])cc1	OX1R antag-2 73
O=C(Nc1ccc(F)cc1)Nc1cccc(Br)c1	OX1R antag-1 61.4, OX1R antag-2 57.6, CHO parental Ca 75.8
O=C(COc1ccc(-n2cnnn2)cc1)Nc1ccc(F)c(F)c1F	CHO parental Ca 30.0
CC(=O)N1CC(C)Sc2ccc(S(=O)(=O)NCCc3cccc(C)c3)cc21 (stereo unspecified)	none
CC(C)COC(=O)NCCOC(=O)Nc1cccc(Cl)c1	CHO parental Ca 57
O=C1NC(=O)/C(=C\c2ccc(Br)o2)S1	OX1R antag-2 38
CCc1ccc(NC(=O)C(C)OC(=O)/C=C/c2ccc(O)c(OC)c2)cc1 (stereo unspecified)	OXTR ag 45, V1R ag counter 34
CCCOc1nc2c(c(=O)n(C)c(=O)n2C)n1C	none
Cc1ccc(CNC(=O)Cc2noc3ccccc23)cc1	none
O=C(Nc1ccc([N+](=O)[O-])cc1)C1CC1(c1ccccc1)c1ccccc1 (stereo unspecified)	none
CC(C)(C)NC(=O)c1ccccc1NC(=O)C1CC(=O)N(C2CCCCC2)C1 (stereo unspecified)	none
